Measured values taken from ChEMBL document CHEMBL3797057, “Synthesis and bioevaluation of substituted chalcones, coumaranones and other flavonoids as anti-HIV agents” (Bioorg Med Chem, 2016).
Activity calls are given as the source filed them. No cut-off for these calls is given here.

Experiments:
[1] = test system: Human immunodeficiency virus 1; assay: Antiviral activity against HIV1 infected in human TZM-bl cells assessed as inhibition of viral infection at 10 uM preincubated with cells for 5 mins followed by viral infection measured after 24 hrs by Bright Glo luciferase reporter gene assay relative to control; assay type: functional; conditions: for inhibition at 10 µM: Human immunodeficiency virus 1, TZM-bl
How it was run: (§1)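 TZM-bl cells at 50-60% confluence, in D10 medium, were pre-treated in triplicate with 10 µM compound or DMSO vehicle, for 5 min or 3 h. Virus was then added at 60 TCID50/0.1mL (MOI=0.01). After 24 h the cells were lysed for luciferase, read over 5 s/well. Result is % reduction in relative light units versus the virus+DMSO control.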

[2] = Cytotoxicity against human TZM-bl cells assessed as inhibition of cell viability at 10 uM by CytoTox Glo assay relative to control; assay type: cell-based; conditions: for cytotoxicity at 10 µM: TZM-bl cells, read-out: INH; for inhibition (INH): tzm, 10 µM
How it was run: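 Replicate dishes of treated TZM-bl cells (50-60% confluent, compound at 10 µM in D10, triplicate) assayed with CytoTox Glo for dead and total cell numbers. Result is % difference in live-cell luminescence versus matched DMSO vehicle control.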

[3] = test system: Human immunodeficiency virus 1; assay: Antiviral activity against HIV1 infected in human TZM-bl cells assessed as inhibition of viral infection at 10 uM preincubated with cells for 3 hrs followed by viral infection measured after 24 hrs by Bright Glo luciferase reporter gene assay relative to control; assay type: functional; conditions: Human immunodeficiency virus 1, TZM-bl; how it was run: as §1
[4] = test system: Human immunodeficiency virus 1; assay: Antiviral activity against HIV1 BAL infected in human PM1 cells assessed as inhibition of viral propagation at 10 uM preincubated with cells for 10 mins followed by viral infection measured after 2 hrs by p24 ELISA relative to control; assay type: functional; conditions: for inhibition at 10 µM: Human immunodeficiency virus 1, BAL
How it was run: (§2)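 PM1 cells (1.5 × 10^5/0.1 mL) in R20 (RPMI 1640, 20% FBS, 10mM HEPES) given compound or matched DMSO 10 min, then infected with HIV-1 BaL at 150 TCID50/0.1 mL (MOI=0.001) for 2 h. Cells washed, resuspended in fresh R20 with compound or vehicle. Supernatants taken day 3; culture continued to day 5, supernatant assayed for HIV p24 by ELISA.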

[5] = test system: Human immunodeficiency virus 1; assay: Antiviral activity against HIV1 BAL infected in human PM1 cells assessed as inhibition of viral propagation at 5 uM preincubated with cells for 10 mins followed by viral infection measured after 2 hrs by p24 ELISA relative to control; assay type: functional; conditions: for inhibition at 5 µM: Human immunodeficiency virus 1, BAL; how it was run: as §2
[6] = Cytotoxicity against human PM1 cells assessed as inhibition of cell viability at 10 uM by trypan blue dye exclusion method relative to control; assay type: cell-based; conditions: read-out: INH
How it was run: (§3)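 PM1 cells (1.5 × 10^5/0.1 mL) kept in R20 with compound or matched DMSO vehicle over the 5-day BaL propagation assay (10 min pre-treatment, 2 h infection, wash, re-treatment). Viability monitored by trypan blue dye exclusion.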

[7] = Cytotoxicity against human PM1 cells assessed as inhibition of cell viability at 5 uM by trypan blue dye exclusion method relative to control; assay type: cell-based; conditions: for inhibition (INH): pm1, 5 µM; for cytotoxicity at 5 µM: PM1 cells, read-out: INH; how it was run: as §3
CHO = assay: Cytotoxicity against CHO cells assessed as decrease in cell proliferation after 48 hrs by MTS assay; assay type: cell-based, Cricetulus griseus
How it was run: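 CHO cells plated at 10,000 cells/mL, in triplicate, incubated overnight. Compound then added from DMSO stock, final DMSO <1%. After 48 h at 37°C in 5% CO2, MTS reagent was added for 4 h and absorbance read at 490 nm. IC50 taken from the plot of relative A490 versus concentration.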

[8] = test system: Human immunodeficiency virus 1; assay: Antiviral activity against HIV1 BAL infected in human TZM-bl cells assessed as inhibition of viral infection; assay type: functional, organism-based; conditions: for IC50: Human immunodeficiency virus 1, BAL
How it was run: (§4)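 TZM-bl cells seeded at 6 × 10^4 cells/ml (6000 cells/well), left overnight, then at 50-60% confluence treated in triplicate with compound in D10 or DMSO vehicle. After 5 min, HIV-1 added at 60 TCID50/0.1mL (MOI=0.01). After 24 h at 37°C/5% CO2, cells lysed for Bright Glo luciferase. Inhibition is % reduction in RLU versus virus+DMSO control, with no-virus wells as baseline.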

[9] = Cytotoxicity against human TZM-bl cells assessed as decrease in cell viability at IC50 by CytoTox Glo assay relative to control; assay type: cell-based
[10] = Cytotoxicity against human PM1 cells assessed as cell viability at 10 uM by trypan blue dye exclusion method relative to control; assay type: cell-based; conditions: read-out: Activity; how it was run: as §3
[11] = test system: Human immunodeficiency virus 1; assay: Antiviral activity against HIV1 92UG029 clinical isolate infected in human TZM-bl cells assessed as inhibition of viral infection; assay type: functional, organism-based; how it was run: as §4
[12] = test system: Human immunodeficiency virus 1; assay: Antiviral activity against HIV1 93UG070 clinical isolate infected in human TZM-bl cells assessed as inhibition of viral infection; assay type: functional, organism-based; how it was run: as §4
[13] = test system: Human immunodeficiency virus 1; assay: Antiviral activity against HIV1 93UG067 clinical isolate infected in human TZM-bl cells assessed as inhibition of viral infection; assay type: functional, organism-based; how it was run: as §4
[14] = Cytotoxicity against human TZM-bl cells assessed as decrease in cell metabolic activity up to 10 uM by MTT reduction assay; assay type: ADME, cell-based
How it was run: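 Confluent TZM-bl cells exposed to compound up to 10 µM or matched vehicle; cell metabolic activity monitored by MTT reduction assay. Mean ± SEM, n=3.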

With CCOc1ccc(Cl)cc1/C=C/C(=O)c1c(O)cccc1OCc1ccccc1 the inhibition at 10 µM [1] was 64.8%, the cytotoxicity at 10 µM [2] was 8.7% and the inhibition at 10 µM [3] was 79%. It also gave an inhibition at 10 µM [4] of 95.8%, an inhibition at 5 µM [5] of 65.8% and a cytotoxicity at 10 µM [6] of 12.3%. For the same compound, the “inhibition (INH)” value [7] was “Not Active”.

For COc1cc(OC)c(-c2oc3ccccc3c(=O)c2O)cc1Br, the inhibition at 10 µM [1] was 43.6% and the “inhibition (INH)” value [2] was “Not Active”.

COc1ccc(Br)cc1/C=C/C(=O)c1ccccc1O gave a cytotoxicity at 10 µM [2] of 62.6%.

For CCOc1ccc(Cl)cc1/C=C1\Oc2cccc(OCc3ccccc3)c2C1=O, the inhibition at 10 µM [1] was 15.7% and the “inhibition (INH)” value [2] was “Not Active”.

COc1ccc(Br)cc1-c1cc(=O)c2ccccc2o1 showed a cytotoxicity at 10 µM [2] of 23.6%.

For COc1ccc(Br)cc1/C=C1\Oc2cccc(OC)c2C1=O, the inhibition at 10 µM [1] was 9.2%, the cytotoxicity at 10 µM [2] was 0.2% and the IC50 (CHO; Cricetulus griseus, CHO, 48 h, read-out: IC50) was 17.3 µM.

For CCOc1ccc(Br)cc1-c1oc2ccccc2c(=O)c1O, the inhibition at 10 µM [1] was 51.7%, the “inhibition (INH)” value [2] was “Not Active” and the IC50 [8] was 10.4 µM. For the same compound, the Activity [9] was “Non-toxic”, the inhibition at 10 µM [3] was 54.9% and the inhibition at 10 µM [4] was 1.3%. For the same compound, the inhibition [5] was “inactive”, the cytotoxicity at 10 µM [6] was 23.1% and the cytotoxicity at 5 µM [7] was 16.5%.

In the case of COc1ccccc1/C=C/C(=O)c1c(O)cccc1OCc1ccccc1, the IC50 (CHO; cho) is reported as “ND(toxic)”.

COc1cc(OC)c(/C=C/C(=O)c2ccccc2O)cc1Br showed an inhibition at 10 µM [1] of 28.6% and a cytotoxicity at 10 µM [2] of 1.9%.

For CCOc1ccc(Br)cc1/C=C/C(=O)c1ccccc1O, the cytotoxicity at 10 µM [2] was 51.9%.

In the case of CCOc1ccc(Br)cc1/C=C1\Oc2cccc(OCc3ccccc3)c2C1=O, the inhibition at 10 µM [1] is reported as 12.6% and the cytotoxicity at 10 µM [2] is reported as 8.4%.

In the case of CCOc1ccc(Br)cc1/C=C/C(=O)c1c(O)cccc1OCc1ccccc1, the inhibition at 10 µM [1] is reported as 60.2%, the “inhibition (INH)” value [2] is reported as “Not Active” and the inhibition at 10 µM [3] is reported as 89.9%. For the same compound, the inhibition at 10 µM [4] was 92.3%, the inhibition at 5 µM [5] was 72.2% and the “inhibition (INH)” value [7] was “Not Active”. The viability at 10 µM [10] was 96.8%.

Work on COc1ccc(Cl)cc1/C=C/C(=O)c1ccccc1O yielded a cytotoxicity at 10 µM [2] of 99.5%.

For COc1ccc(I)cc1-c1oc2ccccc2c(=O)c1O, the cytotoxicity at 10 µM [2] was 15.3%.

With CCOc1ccc(Cl)cc1-c1oc2ccccc2c(=O)c1O the cytotoxicity at 10 µM [2] was 21.9%, the IC50 [8] was 12.6 µM and the Activity [9] was 20%. For the same compound, the inhibition at 10 µM [3] was 54.1%, the inhibition [4] was “inactive” and the cytotoxicity at 10 µM [6] was 25.8%.

With COc1ccccc1-c1oc2ccccc2c(=O)c1O the inhibition at 10 µM [1] was 21.3%, the “inhibition (INH)” value [2] was “Not Active” and the IC50 [8] was 30.4 µM. For the same compound, the Activity [9] was “Non-toxic”.

In the case of COc1ccc(Br)cc1-c1cc(=O)c2c(O)cccc2o1, the cytotoxicity at 10 µM [2] is reported as 34.8%.

With CCOc1ccc(Cl)cc1/C=C/C(=O)c1ccccc1O the inhibition at 10 µM [1] was 86.1% and the cytotoxicity at 10 µM [2] was 86.4%.

Work on COc1ccccc1-c1cc(=O)c2c(O)cccc2o1 yielded an inhibition at 10 µM [1] of 83.8%, a cytotoxicity at 10 µM [2] of 44.5% and an IC50 [8] of 4.4 µM. For the same compound, the Activity [9] was 42%.

Work on COc1ccc(I)cc1/C=C/C(=O)c1ccccc1O yielded an inhibition at 10 µM [1] of 99.7% and a cytotoxicity at 10 µM [2] of 99.6%.

For CCCCCCCCOc1ccc(Br)cc1/C=C/C(=O)c1c(O)cccc1OCc1ccccc1, the inhibition at 10 µM [1] was < 10% and the inhibition at 10 µM [3] was 27.9%.

In the case of COc1ccc(Br)cc1-c1oc2ccccc2c(=O)c1O, the inhibition at 10 µM [1] is reported as 22.4%, the “inhibition (INH)” value [2] is reported as “Not Active” and the IC50 [8] is reported as 43.7 µM. For the same compound, the Activity [9] was “Non-toxic”.

In the case of COc1cc(Br)cc(-c2oc3ccccc3c(=O)c2O)c1OC, the inhibition at 10 µM [1] is reported as 25.9%, the “inhibition (INH)” value [2] is reported as “Not Active” and the IC50 [8] is reported as 30.9 µM. The Activity [9] was “Non-toxic”.

In the case of COc1ccccc1/C=C/C(=O)c1ccccc1O, the inhibition [1] is reported as “inactive” and the cytotoxicity at 10 µM [2] is reported as 16.5%.

For COc1ccc(Br)cc1/C=C/C(=O)c1c(O)cccc1OCc1ccccc1, the inhibition at 10 µM [1] was 86.5%, the cytotoxicity at 10 µM [2] was 23.4% and the inhibition [8] was “Dose-dependent effect”. The IC50 [8] was 4.7 µM, the Activity [9] was “Non-toxic” and the inhibition [11] was “Dose-dependent effect”. For the same compound, the inhibition [12] was “Dose-dependent effect”, the inhibition [13] was “Dose-dependent effect” and the Activity [14] was “Non-toxic”. For the same compound, the inhibition at 10 µM [3] was 90.5%, the inhibition at 10 µM [4] was 99.9% and the inhibition at 5 µM [5] was 80%. For the same compound, the cytotoxicity at 10 µM [6] was 61.7% and the cytotoxicity at 5 µM [7] was 0.6%.

For COc1ccc(Br)cc1/C=C/C(=O)c1ccc2ccccc2c1O, the cytotoxicity at 10 µM [2] was 19.9%, the IC50 [8] was 20 µM and the Activity [9] was 90%.

COc1cc(Br)cc(/C=C/C(=O)c2ccccc2O)c1OC showed a cytotoxicity at 10 µM [2] of 72.3%.

In the case of COc1ccc(C)cc1/C=C/C(=O)c1ccccc1O, the cytotoxicity at 10 µM [2] is reported as 46.9%.

COc1ccccc1-c1cc(=O)c2ccccc2o1 showed a cytotoxicity at 10 µM [2] of 39.5%.

COc1ccc(Cl)cc1-c1oc2ccccc2c(=O)c1O showed a cytotoxicity at 10 µM [2] of 23.5%.

COc1ccc(C)cc1-c1oc2ccccc2c(=O)c1O gave a cytotoxicity at 10 µM [2] of 4.8%.

With COc1ccc(Br)cc1C1CC(=O)c2ccccc2O1 (centres undefined) the “inhibition (INH)” value [2] was “Not Active”.

In the case of COc1ccc(Br)cc1/C=C/C(=O)c1c(O)cccc1OC, the cytotoxicity at 10 µM [2] is reported as 90.4%.

Compound COc1ccc(Br)cc1-c1cc(=O)c2c(OCc3ccccc3)cccc2o1 has an inhibition at 10 µM [1] of 16.4%, a cytotoxicity at 10 µM [2] of 6.5% and an IC50 [8] of 42.3 µM. For the same compound, the Activity [9] was “Non-toxic”.
